Screening results deposited in PubChem BioAssay by several laboratories.
Gli-Sufu antag = Gli-Sufu pathway antagonism | inhibition, % at 5 µM | Sufu-KO-LIGHT fibroblasts, Gli luciferase reporter luminescence | AID 588413 | 340,000 tested, 0.74% active;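 active = inhibition above about 55%, limit read from the data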
NR2E3 ag-1 = activates human photoreceptor nuclear receptor NR2E3; 320,000 tested, 0.12% active; GST-NR2E3/biotin-RetCOR TR-FRET, 1536-well; AID 2300; inhibition of corepressor binding, % at 4.78 µM;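 active = percent inhibition above the cutoff of mean plus 3 SD of all tested compounds, set per screening campaign, cut at about 20% in these data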
Target sequence (Q9Y5X4 whole entry, looked up): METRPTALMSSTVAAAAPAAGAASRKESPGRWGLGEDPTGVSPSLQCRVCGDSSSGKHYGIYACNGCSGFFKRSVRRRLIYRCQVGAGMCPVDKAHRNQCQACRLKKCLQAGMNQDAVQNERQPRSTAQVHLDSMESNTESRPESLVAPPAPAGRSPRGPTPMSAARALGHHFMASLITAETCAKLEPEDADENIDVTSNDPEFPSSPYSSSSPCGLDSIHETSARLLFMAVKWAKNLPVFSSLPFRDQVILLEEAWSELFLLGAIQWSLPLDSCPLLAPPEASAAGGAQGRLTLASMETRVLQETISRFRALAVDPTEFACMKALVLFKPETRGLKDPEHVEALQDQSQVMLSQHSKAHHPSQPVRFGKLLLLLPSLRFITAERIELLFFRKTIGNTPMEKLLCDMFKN
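Format: 1536-well format; test system: GST-NR2E3 and biotin-RetCOR proteins; read-out basis: percent inhibition of TR-FRET ratio; timing: 5 h incubation at 4 °C; detection: time-resolved FRET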
NR2E3 ag-2 = activates human NR2E3 receptor | inhibition of corepressor binding, % at 3.98 µM | CHO-S Gal4-NCOR/VP16-NR2E3 two-hybrid, luciferase | 360,000 tested, 0.35% active | Q9Y5X4;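 active = inhibition above the mean of all tested compounds plus 3 SD, cut at about 70% in these data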;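 also: higher means lower luciferase signal from less NR2E3 corepressor binding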
697 NFkB inh = inhibitors of the PMA/ionomycin-induced NF-kB reporter in 697 B cells | 330,000 tested, 0.33% active | inhibition, % at 4 µM | AID 435022 | 697 B-cell NF-kB luciferase reporter, 16 h; in the data active = inhibition above about 35%
Jurkat NFkB inh = lowers PMA/ionomycin-induced NF-kB signal in Jurkat cells. PMA/ionomycin-induced NF-kB luciferase reporter, luminescence. inhibition, % at 4 µM. 330,000 tested, 0.53% active. AID 435003; in the data active = inhibition above about 50%
GalR3 antag = antagonists of human GalR3; O60755; 360,000 tested, 0.44% active; inhibition, % at 3 µM; HEK293 GalR3-CNG cAMP membrane potential fluorescence; galR3 body fused to GalR1 C-terminus;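 active = inhibition above the screen-wide average plus 3 SD, cut at about 13% in these data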;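 also: forskolin and galanin both at EC90 stimulate the cells; cAMP rise reported by CNG channel membrane potential dye signal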
Target sequence (O60755 1-299 limits assumed): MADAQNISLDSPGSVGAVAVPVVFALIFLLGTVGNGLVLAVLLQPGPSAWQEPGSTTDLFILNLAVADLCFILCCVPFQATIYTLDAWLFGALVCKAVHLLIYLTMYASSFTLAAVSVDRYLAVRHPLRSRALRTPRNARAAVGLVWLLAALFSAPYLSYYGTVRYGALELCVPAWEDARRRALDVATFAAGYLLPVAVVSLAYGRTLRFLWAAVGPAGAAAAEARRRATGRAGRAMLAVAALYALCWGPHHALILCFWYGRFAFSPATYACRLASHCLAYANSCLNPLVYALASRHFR
697 NFkB conf = lowers PMA/ionomycin-induced NF-kB signal in 697 B cells | shares compounds with 697 NFkB inh | 697 B-cell NF-kB luciferase, 16 h | inhibition, % at 4 µM | 2,000 tested, 35% active | AID 449746; in the data active = inhibition mostly above about 28%, no sharp cut-off; inactive = mostly below about 22%
Gli-Sufu confirm = confirmation of Gli-SUFU pathway antagonists; shares compounds with Gli-Sufu antag; Sufu-KO-LIGHT cells, Gli luciferase reporter, luminescence; inhibition, % at 5 µM; 2,500 tested, 40% active; AID 602428;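 active = mean inhibition at 5 µM reaching about 45%, limit read from the data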
SufuKO cytotox = cytotoxic in Gli-SUFU antagonist counter-screen; shares compounds with Gli-Sufu antag; 2,500 tested, 32% active; Sufu-KO-LIGHT cells cytotoxicity, ATP luminescence; cytotoxicity, % at 5 µM;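 active = mean cytotoxicity at 5 µM above about 25%, limit read from the data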;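 also: cells exposed to compound overnight for roughly 16 to 18 hours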
Wnt3a cs = Wnt3a reporter inhibition counter-screen. shares compounds with Gli-Sufu antag. 2,500 tested, 20% active. AID 651995. inhibition, % at 6.25 µM. Wnt-LIGHT cells, Wnt3a-driven luciferase reporter, luminescence;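 active = mean inhibition above about 25%, limit read from the data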
NR2E3 ag confirm = NR2E3 agonism confirmed in two-hybrid assay | AID 624378 | inhibition, % at 3.98 µM | CHO-S mammalian two-hybrid NR2E3-NCOR, luciferase luminescence | shares compounds with NR2E3 ag-2 | 2,300 tested, 51% active;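 active = average inhibition above a cutoff equal to the mean inhibition of all tested compounds plus one SD, cut at about 70% in these data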
VP16 counter = reduces GAL4-VP16 reporter signal in NR2E3 counterscreen | 2,300 tested, 29% active | CHO-S GAL4-VP16 luciferase reporter, luminescence | inhibition, % at 3.98 µM | shares compounds with NR2E3 ag-2;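 active = mean inhibition above a cutoff equal to the average over all tested compounds plus one standard deviation, cut at about 70% in these data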;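 also: luciferase from a UAS reporter driven by GAL4-VP16 transactivation; higher means less reporter light so more repression of VP16 activity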
GalR3 antag conf = confirmation of human galanin receptor 3 antagonists; shares compounds with GalR3 antag; HEK293 GalR3 CNG cAMP biosensor, membrane potential fluorescence; galR3 fused to GalR1 carboxy tail; challenged with forskolin and galanin at EC90; inhibition, % at 3 µM; 1,600 tested, 59% active; AID 652245;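 active = inhibition above the primary screen's cutoff, the mean inhibition of all screened compounds plus 3 SD, cut at about 13% in these data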
CNG parental = parental cell agonism counter-screen for GalR3 antagonists | HEK293-CNG parental cells, cAMP membrane potential fluorescence; normalised: DMSO wells 0%, forskolin wells 100% | activation, % at 3 µM | 1,600 tested, 10% active | shares compounds with GalR3 antag; in the data active = activation above about 1.3%
Numbers stand for hits; - = inactive; . = not tested or not shown. Rows were chosen to be rich in hits. Some 1.8% of all compounds tested hit in one or more screens of this group.

SMILES | Gli-Sufu antag | NR2E3 ag-1 | NR2E3 ag-2 | 697 NFkB inh | Jurkat NFkB inh | GalR3 antag | 697 NFkB conf | GalR3 antag conf | CNG parental | others
CCCC(=O)OC[C@H]1CN(C2CCCC2)S(=O)(=O)c2c(Oc3ccc(C(C)(C)C)cc3)cccc2O1 | . | . | . | . | . | - | . | . | .
OC(c1ccccc1)C1(c2ccccc2)CCN(Cc2ccccc2)CC1 (configuration not stated) | . | . | . | . | . | - | . | . | .
COc1ccc(/C=N/OCC(=O)NC(c2ccccc2)c2ccccc2)cc1OC | - | - | - | 68.4 | - | 89.3 | 38.5 | 100.2 | - | Gli-Sufu confirm=53.4;SufuKO cytotox=31.0;Wnt3a cs=35.0
COCC1CCCCN1C(=O)c1cc(COc2ccc3ncccc3c2)on1 (configuration not stated) | 72 | - | 104 | - | - | 25 | . | 93 | - | Gli-Sufu confirm=59;SufuKO cytotox=-;Wnt3a cs=34;NR2E3 ag confirm=91;VP16 counter=76
CCn1c2c(c(=N)c3c1CCC3)CCC2 | - | - | - | - | - | - | . | . | .
CC(C)(C)c1ccc(-n2ncc3c2CCCC3NC(=O)C2(C(N)=O)CC2)cc1 (configuration not stated) | 76.3 | - | 99.9 | 42.6 | - | 91.8 | 83.3 | 113.9 | - | Gli-Sufu confirm=65.0;SufuKO cytotox=30.0;Wnt3a cs=-;NR2E3 ag confirm=91.9;VP16 counter=81.0
CCOc1ccc(-n2c(-c3ccccc3)c[n+]3c2CCCCC3)cc1 | 86.2 | - | - | 62.6 | - | 51.4 | 63.8 | 77.6 | - | Gli-Sufu confirm=90.0;SufuKO cytotox=25.4;Wnt3a cs=40.0
Cc1nn(Cc2c(F)c(F)c(F)c(F)c2F)c(C)c1NC(=O)c1cccc(COc2ccccc2Cl)c1 | - | - | - | - | - | - | . | . | .
COC(=O)c1cc2c(c3c4cc(C)ccc4n(S(=O)(=O)c4ccccc4)c13)C(=O)N(Cc1ccc(C(F)(F)F)cc1)C2 | . | . | . | . | . | - | . | . | .
Cc1ccc(CNC(=O)c2cc(=O)c3ccc(C)cc3o2)cc1 | - | - | - | - | - | - | . | . | .
COc1ccc(-n2c(-c3ccc(Cl)cc3)c[n+]3c2CCc2ccccc2-3)cc1 | 84.6 | - | - | 56.2 | - | 62.1 | 91.6 | 56.8 | - | Gli-Sufu confirm=86.5;SufuKO cytotox=28.2;Wnt3a cs=-
Cc1ccc(N=Nc2c(N)nn(-c3ccccc3)c2N)cc1 | - | - | - | - | - | - | - | . | .
COc1ccc(OC)c(CCNC(=O)C(C)n2nc(C)c3c(C)n(-c4ccc(C)cc4)nc3c2=O)c1 (configuration not stated) | - | - | - | 40.0 | - | 50.0 | 86.6 | 91.3 | -
COCCN(Cc1nc(-c2ccc(-c3ccccc3)cc2)oc1C)C(C)C | - | - | - | - | - | - | - | . | .
COc1ccc(/C=C(/NC(=O)c2ccccc2)C(=O)NC2CCS(=O)(=O)C2)cc1 (configuration not stated) | - | - | - | - | - | . | . | - | -
CCN1CCN(C(=O)C2CCCN(c3ncnc4c3nc3n4CCCCC3)C2)CC1 (configuration not stated) | - | - | - | - | - | - | . | . | . | Gli-Sufu confirm=-;SufuKO cytotox=-;Wnt3a cs=-
O=C(NC(=S)/C(=C1\CCCCCN1)[N+](=O)[O-])c1ccccc1 | - | . | - | - | - | . | . | . | . | NR2E3 ag confirm=-;VP16 counter=-
CC1(C)CC2CC(C)(CN2S(=O)(=O)c2ccc(C(=O)Nc3ccc(S(=O)(=O)N4CCOCC4)cc3)cc2)C1 (configuration not stated) | . | - | - | 53.9 | - | 87.4 | 35.3 | 118.0 | -
COc1ccc(C)cc1NC(=O)COC(=O)c1c(C)nn(-c2ccccc2)c1C | - | - | - | - | - | - | . | . | .
COc1ccc(-c2nc(C(=O)NCC3CCCO3)cc3c2[nH]c2ccccc23)cc1 (configuration not stated) | - | - | - | - | - | - | . | . | .
CCOc1cc(/C=C2\CCC/C(=C\c3cc(Cl)c(O)c(OCC)c3)C2=O)cc(Cl)c1O | - | - | - | - | - | 24.1 | - | 53.5 | -
Nc1[nH]n2c(=O)c3c(nc2c1N=Nc1ccc(Cl)cc1)CCCC3 | - | - | - | - | - | - | . | . | .
CC1Oc2ccccc2C=C1/C=N/Nc1ccc(C(=O)O)cc1 (configuration not stated) | - | - | - | - | - | 13.7 | - | 13.9 | -
CNC(=O)c1cc(Oc2ccc(NC(=O)Nc3ccc(Cl)c(C(F)(F)F)c3)cc2)ccn1 | - | - | 92.1 | 62.5 | - | - | 59.5 | . | . | NR2E3 ag confirm=98.9;VP16 counter=81.3
CC(=O)Nc1ccc(SCC(=O)c2cc(C)n(Cc3cccs3)c2C)cc1 | - | - | - | - | - | - | . | . | . | NR2E3 ag confirm=-;VP16 counter=-
SMILES | Gli-Sufu antag | NR2E3 ag-1 | NR2E3 ag-2 | 697 NFkB inh | Jurkat NFkB inh | GalR3 antag | 697 NFkB conf | GalR3 antag conf | CNG parental | others
CC(=O)Nc1ccc(SCC(=O)c2cc(C)n(-c3ccccc3F)c2C)cc1 | - | - | - | - | - | - | . | . | . | NR2E3 ag confirm=-;VP16 counter=-
O=c1c2ccccc2sc2ccc(C#CC3(O)CCCCC3)cc12 | 83.0 | - | 98.5 | 39.7 | - | - | - | . | . | NR2E3 ag confirm=85.5;VP16 counter=73.4
CCCOc1ccc(F)cc1-c1cc(C(=O)NCc2ccc(C(F)(F)F)cc2)[nH]n1 | . | . | - | . | . | . | . | . | . | NR2E3 ag confirm=-;VP16 counter=-
Cc1ccc(CNC(=O)C23CN(Cc4ccccc4)CC2C(c2ccc([N+](=O)[O-])cc2)=NO3)o1 (configuration not stated) | 98 | - | - | - | - | - | . | . | . | Gli-Sufu confirm=-;SufuKO cytotox=-;Wnt3a cs=-
COc1cc2c(cc1OC)-c1cc(Nc3ccccc3Br)nc(=O)n1CC2 | - | - | - | 35.2 | - | 48.9 | - | 60.7 | -
CN1CCCCC(NC(=O)c2cccs2)C1=O (configuration not stated) | . | . | . | . | . | - | . | . | .
O=S(=O)(NCc1ccncc1)c1ccc(Br)s1 | 70.4 | - | 102.6 | 51.2 | - | 104.8 | 44.8 | 116.3 | - | Gli-Sufu confirm=63.9;SufuKO cytotox=44.1;Wnt3a cs=45.9;NR2E3 ag confirm=92.1;VP16 counter=77.8
Cc1ccccc1-c1cc(C(=O)Nc2sc(C(=O)OC(C)C)c(C)c2C#N)c2ccccc2n1 | - | - | 92.2 | 37.4 | - | 71.5 | 43.5 | 99.5 | - | NR2E3 ag confirm=99.9;VP16 counter=88.4
COc1ccc(-c2nsc3c(N4CCCC4)ncnc23)cc1 | - | - | - | - | - | - | - | . | .
